Test results published in ChEMBL document CHEMBL2412970, “Synthesis and anticancer activity of 2,4-disubstituted furo[3,2-b]indole derivatives” (Eur J Med Chem, 2013).
Calls of active or inactive are those of the source. The rule behind the calls is not given here.

How the values were obtained:
NCI-H226 = experiment: Cytotoxicity against human NCI-H226 cells after 48 hrs by sulforhodamine B assay; assay type: functional; settings: NCI-H226, 48 h
A498 [1] = experiment: Induction of cell cycle arrest at G2/M phase in human A498 cells assessed as increase in CDK1 expression at 0.5 uM after 6 hrs by Western blotting analysis; assay type: functional, cell-based
Outline: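 A498 cells exposed to 0.5 µM for 6, 12, 24, 36 or 48 h, then lysed on ice 30 min and spun 12 000g 20 min. Protein measured by Bradford; 20 µg per lane run on 10% SDS-PAGE, transferred to nitrocellulose, probed for cyclin B1 and CDK1, β-actin as loading control; n = 3 independent experiments.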

COLO 205 [2] = experiment: Cytotoxicity against human COLO205 cells after 48 hrs by MTT assay; assay type: functional, cell-based; settings: COLO 205, 48 h
Outline: (§1)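 Cells were treated with a range of concentrations for 48 h. Viability was read by MTT: formazan was dissolved in DMSO and absorbance read at 570 nm. Untreated or 0.1% DMSO cells served as control. Data are mean from three independent experiments. HL-60, H460 and COLO 205 were kept in RPMI-1640 with 10% FBS and penicillin/streptomycin.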

SF-295 = experiment: Cytotoxicity against human SF295 cells after 48 hrs by sulforhodamine B assay; assay type: functional; settings: SF-295, 48 h
A498 [3] = experiment: Cell cycle arrest in human A498 cells assessed as accumulation at G2/M phase at 0.5 uM by propidium iodide staining-based flow cytometry; assay type: functional; settings: TDE = time-dependent effect
UACC-257 = experiment: Cytotoxicity against human UACC257 cells after 48 hrs by sulforhodamine B assay; assay type: functional; settings: UACC-257, 48 h
A498 [4] = experiment: Induction of apoptosis in human A498 cells assessed as increase in Endo G level at 0.5 uM after 6 to 48 hrs by Western blotting analysis; assay type: functional, cell-based
Outline: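 A498 cells exposed for 6, 12, 24, 36 or 48 h, then washed in PBS and lysed. Lysates were held on ice for 30 min and spun at 12 000g for 20 min. Supernatant protein was measured by Bradford assay, run on 10% SDS-PAGE and transferred to nitrocellulose. Blots were probed for AIF, Endo G, Apaf-1, cytochrome c, caspase 9 and caspase 3, with β-actin as loading control; n = 3 independent experiments.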

COLO 205 [5] = experiment: Cytotoxicity against human COLO205 cells after 48 hrs by sulforhodamine B assay; assay type: functional; settings: COLO 205, 48 h
SW-620 = experiment: Cytotoxicity against human SW620 cells after 48 hrs by sulforhodamine B assay; assay type: functional; settings: SW-620, 48 h
A498 [6] = experiment: Cytotoxicity against human A498 cells after 48 hrs by sulforhodamine B assay; assay type: functional; settings: A498, 48 h
A498 [7] = experiment: Cytotoxicity against human A498 cells after 48 hrs by MTT assay; assay type: functional, cell-based
K562 = experiment: Cytotoxicity against human K562 cells after 48 hrs by sulforhodamine B assay; assay type: functional; settings: K562, 48 h
A498 [8] = experiment: Cell cycle arrest in human A498 cells assessed as accumulation at G0/G1 phase at 0.5 uM after 24 hrs by propidium iodide staining-based flow cytometry (reference value: 78.70 +/- 0.02%); assay type: functional
A498 [9] = experiment: Cell cycle arrest in human A498 cells assessed as accumulation at sub-G1 phase at 0.5 uM after 36 hrs by propidium iodide staining-based flow cytometry (reference value: 0.10 +/- 0.07%); assay type: functional
A498 [10] = experiment: Induction of apoptosis in human A498 cells assessed as early apoptotic cells at 0.5 uM after 36 hrs by AnnexinV/FITC-propidium iodide staining-based flow cytometry (reference value: 3.9%); assay type: functional
MDA-MB-435 = experiment: Cytotoxicity against human MDA-MB-435 cells after 48 hrs by sulforhodamine B assay; assay type: functional; settings: MDA-MB-435, 48 h
A498 [11] = experiment: Cell cycle arrest in human A498 cells assessed as accumulation at G0/G1 phase at 0.5 uM after 36 hrs by propidium iodide staining-based flow cytometry (reference value: 78.70 +/- 0.02%); assay type: functional
HOP-62 = experiment: Cytotoxicity against human HOP62 cells after 48 hrs by sulforhodamine B assay; assay type: functional; settings: HOP-62, 48 h
U-251 = experiment: Cytotoxicity against human U251 cells after 48 hrs by sulforhodamine B assay; assay type: functional; settings: U-251, 48 h
A498 [12] = experiment: Cell cycle arrest in human A498 cells assessed as accumulation at G0/G1 phase at 0.5 uM after 48 hrs by propidium iodide staining-based flow cytometry (reference value: 78.70 +/- 0.02%); assay type: functional
A498 [13] = experiment: Antitumor activity against human A498 cells xenografted in BALB/cAnN.Cg-Foxn1nu/CrlNarl nude mouse assessed as suppression of tumor growth at 60 mg/kg/day, ip qd administered 5 times a week for 28 days measured every 7 days relative to control; assay type: functional; settings: route intraperitoneal, read-out: TGI
Outline: (§2)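 Male nude mice (18–20 g, 4–6 weeks) were inoculated subcutaneously with A498 cells, 2 × 10⁶ per mouse in 0.1 mL PBS. Once tumors reached 100 mm³, mice were randomized and given ip doses of 30 or 60 mg/kg, 5 times per week for 4 weeks. Body weight and tumor size were recorded every 7 days over 28 days. Volume = 1/2 ([…]).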

A498 [14] = experiment: Antitumor activity against human A498 cells xenografted in ip dosed BALB/cAnN.Cg-Foxn1nu/CrlNarl nude mouse assessed as suppression of tumor growth administered qd for 5 times a week for 28 days measured every 7 days; assay type: functional, organism-based; outline: as §2
LOX IMVI = experiment: Cytotoxicity against human LOXIMVI cells after 48 hrs by sulforhodamine B assay; assay type: functional
NCI-H23 = experiment: Cytotoxicity against human NCI-H23 cells after 48 hrs by sulforhodamine B assay; assay type: functional; settings: NCI-H23, 48 h
UO-31 = experiment: Cytotoxicity against human UO31 cells after 48 hrs by sulforhodamine B assay; assay type: functional; settings: UO-31, 48 h
SF-539 = experiment: Cytotoxicity against human SF539 cells after 48 hrs by sulforhodamine B assay; assay type: functional; settings: SF-539, 48 h
[15] = Cytotoxicity against human H460 cells after 48 hrs by MTT assay; assay type: functional, cell-based; settings: NCI-H460, 48 h; outline: as §1
OVCAR-8 = experiment: Cytotoxicity against human OVCAR8 cells after 48 hrs by sulforhodamine B assay; assay type: functional; settings: OVCAR-8, 48 h
[16] = read-out: pLC50 (the source's name) (converted)

## OCc1ccc(Cn2c3ccccc3c3oc(CO)cc32)o1
NCI-H226
  GI50: 0.224 µM
NCI-H226; read-out: pTGI (converted)
  TGI: 0.55 µM
A498 [1]
  Activity: Active
COLO 205 [2]
  IC50: 31.1 µM
SF-295
  GI50: 26.9 µM
SF-295; [16]
  CC50: > 100 µM
SF-295; read-out: pTGI
  TGI: > 100 µM
A498 [3]
  Activity: tde
UACC-257
  GI50: 1.45 µM
UACC-257; [16]
  CC50: > 100 µM
UACC-257; read-out: pTGI (converted)
  TGI: 4.37 µM
A498 [4]
  Activity: Active
COLO 205 [5]
  GI50: 61.7 µM
COLO 205 [5]; [16]
  CC50: > 100 µM
COLO 205 [5]; read-out: pTGI
  TGI: > 100 µM
SW-620
  GI50: > 100 µM
SW-620; [16]
  CC50: > 100 µM
SW-620; read-out: pTGI
  TGI: > 100 µM
A498 [6]
  GI50: 0.141 µM
A498 [6]; read-out: pLC50 (converted)
  CC50: 0.661 µM
A498 [6]; read-out: pTGI (converted)
  TGI: 0.302 µM
A498 [7]
  Activity: Dose-dependent effect
A498 [7]; A498, 48 h
  IC50: 0.21 µM
K562
  GI50: 45.7 µM
K562; [16]
  CC50: > 100 µM
K562; read-out: pTGI
  TGI: > 100 µM
A498 [8]
  Activity: 72.65%
A498 [9]
  Activity: 3.16%
A498 [10]
  Activity: 21.5%
MDA-MB-435
  GI50: > 100 µM
MDA-MB-435; [16]
  CC50: > 100 µM
MDA-MB-435; read-out: pTGI
  TGI: > 100 µM
A498 [11]
  Activity: 69.69%
HOP-62
  GI50: > 100 µM
HOP-62; [16]
  CC50: > 100 µM
HOP-62; read-out: pTGI
  TGI: > 100 µM
U-251
  GI50: 30.9 µM
U-251; [16]
  CC50: > 100 µM
U-251; read-out: pTGI
  TGI: > 100 µM
A498 [12]
  Activity: 71.26%
A498 [13]
  inhibition in vivo at 60 mg/kg/day: 80%
A498 [14]
  Activity: Dose-dependent effect
LOX IMVI
  GI50: 66.1 µM
LOX IMVI; [16]
  CC50: > 100 µM
LOX IMVI; read-out: pTGI
  TGI: > 100 µM
NCI-H23
  GI50: > 100 µM
NCI-H23; [16]
  CC50: > 100 µM
NCI-H23; read-out: pTGI
  TGI: > 100 µM
UO-31
  GI50: 50.1 µM
UO-31; [16]
  CC50: > 100 µM
UO-31; read-out: pTGI
  TGI: > 100 µM
SF-539
  GI50: > 100 µM
SF-539; [16]
  CC50: > 100 µM
SF-539; read-out: pTGI
  TGI: > 100 µM
[15]
  IC50: 74.1 µM
OVCAR-8
  GI50: > 100 µM
OVCAR-8; [16]
  CC50: > 100 µM
OVCAR-8; read-out: pTGI
  TGI: > 100 µM
